Experimental data: ChEMBL document CHEMBL1125305, “Synthesis and antitumor activity of amino derivatives of pyridine-2-carboxaldehyde thiosemicarbazone” (1992)

Tests used:
Mus musculus [1] = organism: Mus musculus; experiment: Average survival days at the dose 15x2 mg/ kg in mice bearing the L1210 Leukemia; type: functional
Outline: (§1)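 CD2F1 female mice with implanted L1210 leukemia; each compound given ip as a suspension, twice daily for 6 consecutive days, starting 24 h after tumor implantation; 5-10 mice per group. Read-out is mean survival time, counting only mice dying before day 60. Body weight change is recorded from onset to end of therapy.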

Mus musculus [2] = organism: Mus musculus; experiment: Average change in body weight from onset to termination of therapy in mice bearing the L1210 Leukemia(dose 20x2 mg/ kg ); type: functional
Outline: (§2)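 Female CD2F1 mice carried implanted L1210 leukemia. Drug was given ip in suspension twice daily for 6 consecutive days, beginning 24 h after implantation, with 5–10 mice per group. The value is the average percent body-weight change from onset to termination of therapy.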

Mus musculus [3] = organism: Mus musculus; experiment: Effect of compound on mice bearing the L1210 Leukemia expressed as T/C percent treated/control)-dose 15x2 mg/ kg; type: functional
Mus musculus [4] = organism: Mus musculus; experiment: Average survival days at the dose 10x2 mg/ kg in mice bearing the L1210 Leukemia; type: functional; outline: as §1
Mus musculus [5] = organism: Mus musculus; experiment: Effect of compound on mice bearing the L1210 Leukemia expressed as T/C percent treated/control)-dose 30x2 mg/ kg; type: functional
Mus musculus [6] = organism: Mus musculus; experiment: Average change in body weight from onset to termination of therapy in mice bearing the L1210 Leukemia(dose 10x2 mg/ kg ); type: functional; outline: as §2
Mus musculus [7] = organism: Mus musculus; experiment: Effect of compound on mice bearing the L1210 Leukemia expressed as T/C percent treated/control)-dose 20 mg/ kg; type: functional; details: at 20 mg/kg
Mus musculus [8] = organism: Mus musculus; experiment: Average change in body weight from onset to termination of therapy in mice bearing the L1210 Leukemia(dose 30x2 mg/ kg ); type: functional; outline: as §2
Mus musculus [9] = organism: Mus musculus; experiment: Average survival days at the dose 40 mg/ kg in mice bearing the L1210 Leukemia; type: functional
Mus musculus [10] = organism: Mus musculus; experiment: Average change in body weight from onset to termination of therapy in mice bearing the L1210 Leukemia(dose 15x2 mg/ kg ); type: functional; outline: as §2
Mus musculus [11] = organism: Mus musculus; experiment: Effect of compound on mice bearing the L1210 Leukemia expressed as T/C percent treated/control)-dose 20x2 mg/ kg; type: functional
Mus musculus [12] = organism: Mus musculus; experiment: Average change in body weight from onset to termination of therapy in mice bearing the L1210 Leukemia(dose 20 mg/ kg ); type: functional; details: at 20 mg/kg
Outline: (§3)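 L1210 leukemia in CD2F1 mice. Drug was given ip as a suspension once daily for 6 consecutive days, starting 24 h after tumor implantation, with 5–10 mice per group. The value is the average body-weight change from onset to termination of therapy, in percent.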

Mus musculus [13] = organism: Mus musculus; experiment: Average survival days at the dose 20x2 mg/ kg in mice bearing the L1210 Leukemia; type: functional; outline: as §1
Mus musculus [14] = organism: Mus musculus; experiment: Effect of compound on mice bearing the L1210 Leukemia expressed as T/C percent treated/control)-dose 10x2 mg/ kg; type: functional
Mus musculus [15] = organism: Mus musculus; experiment: Average survival days at the dose 30x2 mg/ kg in mice bearing the L1210 Leukemia; type: functional; outline: as §1
Mus musculus [16] = organism: Mus musculus; experiment: Average survival days at the dose 20 mg/ kg in mice bearing the L1210 Leukemia
Mus musculus [17] = experiment: Effect of compound on mice bearing the L1210 Leukemia expressed as T/C percent treated/control)-dose 10 mg/kg; type: functional
Mus musculus [18] = organism: Mus musculus; experiment: Average change in body weight from onset to termination of therapy in mice bearing the L1210 Leukemia(dose 10 mg/ kg ); type: functional; details: at 10 mg/kg; outline: as §3
Mus musculus [19] = organism: Mus musculus; experiment: Average change in body weight from onset to termination of therapy in mice bearing the L1210 Leukemia(dose 40 mg/ kg ); type: functional; details: at 40 mg/kg; outline: as §3
Mus musculus [20] = organism: Mus musculus; experiment: Effect of compound on mice bearing the L1210 Leukemia expressed as T/C percent treated/control)-dose 40 mg/ kg; type: functional; details: at 40 mg/kg
Mus musculus [21] = organism: Mus musculus; experiment: Average survival days at the dose 60 mg/ kg in mice bearing the L1210 Leukemia
Mus musculus [22] = organism: Mus musculus; experiment: Average change in body weight from onset to termination of therapy in mice bearing the L1210 Leukemia(dose 40x2 mg/ kg ); type: functional; outline: as §2
Mus musculus [23] = organism: Mus musculus; experiment: Average change in body weight from onset to termination of therapy in mice bearing the L1210 Leukemia(dose 60 mg/ kg ); type: functional; details: at 60 mg/kg; outline: as §3
Mus musculus [24] = organism: Mus musculus; experiment: Average survival days at the dose 40x2 mg/ kg in mice bearing the L1210 Leukemia; type: functional; outline: as §1
Mus musculus [25] = organism: Mus musculus; experiment: Effect of compound on mice bearing the L1210 Leukemia expressed as T/C percent treated/control)-dose 40x2 mg/ kg; type: functional
Mus musculus [26] = organism: Mus musculus; experiment: Effect of compound on mice bearing the L1210 Leukemia expressed as T/C percent treated/control)-dose 60 mg/ kg; type: functional; details: at 60 mg/kg

| SMILES | Average survival (Mus musculus [1]) | Average change in body weight (Mus musculus [2]) | T/C (Mus musculus [3]) | Average survival (Mus musculus [4]) | T/C (Mus musculus [5]) | Average change in body weight (Mus musculus [6]) | T/C (Mus musculus [7]) | Average change in body weight (Mus musculus [8]) | Average survival (Mus musculus [9]) | Average change in body weight (Mus musculus [10]) | T/C (Mus musculus [11]) | Average change in body weight (Mus musculus [12]) | Average survival (Mus musculus [13]) | T/C (Mus musculus [14]) | Average survival (Mus musculus [15]) | T/C (Mus musculus [17]) | Average change in body weight (Mus musculus [19]) | further results |
| --- | --- | --- | --- | --- | --- | --- | --- | --- | --- | --- | --- | --- | --- | --- | --- | --- | --- | --- |
| Cc1cc(/C=N/N=C(/N)S)ncc1N | 21 days | -12.1% | 276% | 18.6 days | 190% | 1.4% | 138% | -12.4% | 10.8 days | -7.1% | 236% | -7% | 17.9 days | 245% | 14.4 days | – | – | – |
| N/C(S)=N/N=C/c1ccc(N)cn1 | 16.8 days | -12.3% | 221% | 17.6 days | 91% | -3.8% | 140% | -16% | – | -7.7% | 185% | -2.8% | 14 days | 232% | 6.9 days | – | – | Average survival (Mus musculus [16]): 11 days |
| Cc1cc(/C=N/N=C(/N)S)ncc1NO | – | – | – | – | – | – | – | – | 10.6 days | – | – | – | – | – | – | 136% | – | Average change in body weight (Mus musculus [18]): -2.7% |
| N/C(S)=N/N=C/c1ccc(O)cn1 | – | – | – | – | – | – | – | – | 10.4 days | – | – | – | – | – | – | 133% | 2% | – |
| NC(=S)N/N=C/c1ncccc1N [TRIAPINE] | 19.8 days | -12.4% | 262% | 18.7 days | 96% | -6.4% | – | -12.8% | 14.6 days | -3.3% | 192% | – | 14.6 days | 246% | 7.3 days | – | -5.9% | T/C (Mus musculus [20]): 187% |
| Cc1ccnc(/C=N/N=C(/N)S)c1N | – | -3.8% | – | 14.8 days | 232% | 1.4% | – | -2.4% | – | – | 222% | – | 16.9 days | 195% | 17.6 days | – | – | Average survival (Mus musculus [21]): 14.9 days; Average change in body weight (Mus musculus [22]): -8.1%; Average change in body weight (Mus musculus [23]): 2%; Average survival (Mus musculus [24]): 19.4 days; T/C (Mus musculus [25]): 255%; T/C (Mus musculus [26]): 190% |
